From PubChem BioAssay
Most compounds without a hit are left out; they make up all but 2% or so of the library.
PPC-1+TRAIL kill: kills PPC-1 cancer cells in the presence of TRAIL. PPC-1 cells + TRAIL, ATPLite viability luminescence. AID 1443. cell killing (% activity), % at 4 µM or 5 µM. 220,000 tested, 0.41% active;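 active means cell killing above 50% in the first pass at 4 µM, then a duplicate retest at 5 µM averaging 50% or more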;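 further: plate controls were cells with TRAIL plus DMSO for no effect and medium-only wells lacking cells for full effect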
FLuc inh counter: inhibits firefly luciferase, flagging false hits in luciferase inhibition screens. P08659. ATPLite firefly luciferase biochemical luminescence, 10 min. inhibition, % at 10 µM. 200,000 tested, 1.5% active. AID 1006;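 active means inhibition above about 50% when tested at 10 µM, limit read from the data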
Target sequence (P08659 whole entry, looked up): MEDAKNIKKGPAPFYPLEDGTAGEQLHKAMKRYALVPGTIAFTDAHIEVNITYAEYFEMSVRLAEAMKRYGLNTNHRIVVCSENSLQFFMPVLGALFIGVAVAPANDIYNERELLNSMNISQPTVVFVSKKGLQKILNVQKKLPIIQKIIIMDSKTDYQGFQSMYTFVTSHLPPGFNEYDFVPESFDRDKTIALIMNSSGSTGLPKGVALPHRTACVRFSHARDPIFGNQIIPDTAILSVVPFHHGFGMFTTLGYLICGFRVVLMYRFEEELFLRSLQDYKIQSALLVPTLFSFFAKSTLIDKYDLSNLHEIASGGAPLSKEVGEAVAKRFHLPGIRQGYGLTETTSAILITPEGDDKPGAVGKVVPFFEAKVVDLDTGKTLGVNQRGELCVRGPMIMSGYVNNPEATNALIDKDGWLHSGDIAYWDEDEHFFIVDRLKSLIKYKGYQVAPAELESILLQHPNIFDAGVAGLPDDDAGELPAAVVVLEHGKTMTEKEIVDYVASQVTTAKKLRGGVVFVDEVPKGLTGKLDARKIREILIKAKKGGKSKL
FLuc stim CS: affects firefly luciferase, flagging false hits in luciferase stimulation screens; P08659; ATPlite luciferase biochemical, luminescence, 10 min; 0 = ATP-free wells, 1 = DMSO control; activation factor at 10 µM; 200,000 tested, under 10 active;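 active means luciferase activation factor, scaled between plate controls, of at least 2 with compound at 10 µM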
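System: Luciferase/luciferin detection reagent, cell-free biochemical luciferase assay | Medium: PBS buffer for ATP | Dosing: Test compounds dosed from 2 mM stocks in 100% DMSO | Timing: 10 min at ambient temperature | Signal: Luminescence measurement of luciferase light output | Evaluation: Luciferase activation, seen as luminescence increase over controls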
TRAIL sens C8: sensitizes caspase-8 expressing cells to TRAIL. 360,000 tested, 1% active. NB7+C8 cells + TRAIL, ATPlite viability luminescence. inhibition (viability loss, TRAIL sensitization), % at 10 µM;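 active means compounds causing at least 50% loss of cell viability in the single-dose screen, relative to plate controls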
HSP90 inh: inhibitors of HSP90 luciferase refolding in rabbit reticulocyte lysate. luciferase refolding luminescence, 3 h. inhibition, % at 5.6 µM. 290,000 tested, 0.91% active. AID 1789;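 active means inhibition above the screen-wide mean plus 3 SD, computed separately per campaign, cut at about 16% in these data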;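 further: 0% = DMSO wells and 100% = 60 µM geldanamycin wells; inhibitors lower the luminescence because luciferase stays unfolded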
* hit, by the source's call.

`O=C1C2CC=C(Cl)CC2C(=O)N1CCC[n+]1cccc2ccccc21` (stereo not drawn) gave PPC-1+TRAIL kill 14, FLuc inh counter -6, FLuc stim CS 1.1, TRAIL sens C8 2 and HSP90 inh -3.
Screening O=C(c1ccc(OC2CCN(Cc3ccccn3)CC2)cc1)N1CCC[C@H]1CO returned TRAIL sens C8 -5 and HSP90 inh 16*.
CCCCCN=C(N)N/N=C/c1c[nH]c2ccc(OC)cc12 was read as TRAIL sens C8 94*.
CCOc1cc(C(=O)Nc2cc(C)on2)cc(OCC)c1OCC was read as PPC-1+TRAIL kill 6, FLuc inh counter -4, FLuc stim CS 1, TRAIL sens C8 -11 and HSP90 inh -3.
Screening Cc1cc(C=NCCCO)c(C)n1-c1cc(Cl)ccc1Cl returned PPC-1+TRAIL kill -21, FLuc inh counter -4, FLuc stim CS 1, TRAIL sens C8 -6 and HSP90 inh 5.
`CC(NC(=O)c1cccc2c1Oc1ccccc1S2)C(=O)O` (stereo not drawn) gave TRAIL sens C8 1.
COc1ccc(-c2cc(-c3ccccc3)c(C#N)c(S(C)=O)n2)cc1 (stereo not drawn) was read as PPC-1+TRAIL kill 40, FLuc inh counter -2, FLuc stim CS 1, TRAIL sens C8 91* and HSP90 inh 2.
For CN=c1scc(-c2ccco2)n1/N=C/c1ccc(O)c(O)c1 the results were PPC-1+TRAIL kill 29, FLuc inh counter 88*, FLuc stim CS 0.1, TRAIL sens C8 38 and HSP90 inh 17*.
CCN(CC)CC(C)(C)C(=O)/C=C/c1ccc(/C=C/C(=O)C(C)(C)CN(CC)CC)cc1 was read as TRAIL sens C8 92*.
`Cc1ncsc1C(=O)Nc1nc2c(s1)CCCC2` gave PPC-1+TRAIL kill 17, FLuc inh counter 45, FLuc stim CS 0.5, TRAIL sens C8 13 and HSP90 inh 1.
`COc1cccc(C(=O)O/N=C(\C)c2cnccn2)c1` gave PPC-1+TRAIL kill 5, FLuc inh counter 65*, FLuc stim CS 0.3, TRAIL sens C8 -1 and HSP90 inh 0.
`CCCCCc1cc(=O)oc2c(C(CCN3CCCCC3)c3ccc4c(c3)OCO4)c(OC)cc(OC)c12` (stereo not drawn) gave PPC-1+TRAIL kill -4 and TRAIL sens C8 44.
Screening O=C(O)c1cccc(COc2ccccc2Cl)c1 returned PPC-1+TRAIL kill 25, FLuc inh counter 63*, FLuc stim CS 0.4 and TRAIL sens C8 34.
For CCOc1ccc(-n2nc3cc(C)c(N)cc3n2)cc1 the results were TRAIL sens C8 59* and HSP90 inh 11.
NC(=O)C12C(=O)NC(=O)C1(C(=O)O)C21CCCC1 (stereo not drawn) was read as TRAIL sens C8 -18.
For Clc1ccc(OCCSc2ncccn2)c(Br)c1 the results were PPC-1+TRAIL kill 17, FLuc inh counter 54*, FLuc stim CS 0.5, TRAIL sens C8 21 and HSP90 inh 0.
For COc1ccc(OC)c(CN2CCN(CC(=O)Nc3ccccc3C(=O)NC3CC3)CC2)c1 the results were TRAIL sens C8 -12.
`COc1cccc(/C=N/Nc2ccnc(=O)[nH]2)c1O` gave TRAIL sens C8 48* and HSP90 inh 15.
Oc1ccc(/C=N/NC(=S)Nc2cccnc2)cc1 was read as PPC-1+TRAIL kill 40, TRAIL sens C8 71* and HSP90 inh 9.
For CC1=CN2C(=N)/C(=C/c3ccco3)C(=O)N=C2S1 the results were PPC-1+TRAIL kill 45, FLuc inh counter 92*, FLuc stim CS 0.1, TRAIL sens C8 58* and HSP90 inh -4.
For CN1CCC(=NOc2ccc([N+](=O)[O-])cc2)CC1 the results were PPC-1+TRAIL kill 18, FLuc inh counter -4, FLuc stim CS 1, TRAIL sens C8 2 and HSP90 inh 1.
Screening O=C(Nc1cccnc1)c1cc(-c2ccc(F)cc2)on1 returned PPC-1+TRAIL kill 0, FLuc inh counter 54*, FLuc stim CS 0.5, TRAIL sens C8 -1 and HSP90 inh 0.
For O=C(/C=C/c1ccc(Cl)c([N+](=O)[O-])c1)Nc1cccnc1 the results were PPC-1+TRAIL kill 4, FLuc inh counter 3, FLuc stim CS 1, TRAIL sens C8 -9 and HSP90 inh -3.
For O=C(c1ccc(N2CCOCC2)c([N+](=O)[O-])c1)N1CCN(c2ccccc2)CC1 the results were TRAIL sens C8 7.
For Cc1ccc(-c2nc3ccc(C)cn3c2Cc2ccccn2)cc1 the results were TRAIL sens C8 11.
COCCCn1c(=O)c2ccccc2n(CC(=O)NCCC2=CCCCC2)c1=O was read as TRAIL sens C8 10 and HSP90 inh -1.
For O=C(Nc1ccccc1)NN(C(=O)CCl)c1ccccc1 the results were TRAIL sens C8 97* and HSP90 inh -2.
Cc1ccc(-c2cc(-c3ccccc3)no2)cc1 was read as TRAIL sens C8 55*.
CC(=O)Nc1ccc(CNc2nc3cc(-c4ccc(F)cc4)sc3c(=O)n2C)cc1 was read as TRAIL sens C8 2.
O=C1c2ccccc2C(Nc2cccnc2)N1Cc1ccc2c(c1)OCO2 (stereo not drawn) was read as PPC-1+TRAIL kill 65*, FLuc inh counter -10, FLuc stim CS 1.1, TRAIL sens C8 1 and HSP90 inh -6.
`CC(C(=O)OCC(=O)N1CCN(c2ccccc2)CC1)N1C(=O)c2ccccc2C1=O` (stereo not drawn) gave TRAIL sens C8 4.
For CCOC(=O)C(=C1Nc2ccccc2N1)n1c(-c2cccnc2)nc2ccccc21 the results were TRAIL sens C8 71*.
Screening CC(C)(C)c1ccc(/C=C/C(=O)N2CCc3ccccc3C2)cc1 returned FLuc inh counter 1, FLuc stim CS 1, TRAIL sens C8 -3 and HSP90 inh -1.
Screening Cc1ccc(NC(=O)c2c(C)nc3ccccn23)cc1C returned PPC-1+TRAIL kill 24, FLuc inh counter 67*, FLuc stim CS 0.3, TRAIL sens C8 19 and HSP90 inh 0.
Cc1cc(C)n(-c2ccc(C(=O)Nc3cccnc3Cl)cc2)n1 was read as PPC-1+TRAIL kill 1, FLuc inh counter 3, FLuc stim CS 1, TRAIL sens C8 2 and HSP90 inh -1.
Screening COc1ccc(C(=O)c2[nH]c(N)c(C(=O)NCCc3c[nH]c4ccccc34)c2-c2ccc(C(F)(F)F)cc2)cc1 returned TRAIL sens C8 -7.
For Cc1ccc(-c2nnc(-c3ccccc3)o2)cc1 the results were PPC-1+TRAIL kill 16, FLuc inh counter 67*, FLuc stim CS 0.3, TRAIL sens C8 41 and HSP90 inh 6.
